Test results taken from paper PMC10938441 (ACS Omega, 2024).

Tests used:
[1] = Cytotoxicity, MTT reduction assay in HepG2 cells; type: cell-based; details: human, HepG2 cells, CC50 (HepG2)
Method in brief: (§1)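 HepG2 cells grown at 37 °C, 5% CO2 in DMEM with streptomycin (40 mg/L) and 10% heat-inactivated FBS. Seeded at 1 × 10^3 cells/well, then exposed to serial dilutions of test compound for 72 h, each concentration in triplicate. MTT added for 4 h; formazan dissolved in isopropanol, read at OD570. Viability expressed as % of vehicle control; CC50 fitted from % viability vs log concentration.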

[2] = Cytotoxicity, methylene blue staining in Calu-3 cells; type: cell-based; details: human, Calu-3 cell monolayers
Method in brief: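 Calu-3 monolayers (2 × 10^4 cells/well) exposed to test compound at several concentrations for 72 h at 37 °C, 5% CO2, triplicate per concentration. Cells PBS-washed, then fixed and stained 1 h at 37 °C with HBSS + 1.25% glutaraldehyde + 0.6% methylene blue. Rinsed with water; dye eluted 15 min at room temperature (50% ethanol, 49% PBS, 1% acetic acid); A660 read. CC50 fitted from % viability vs log concentration.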

SARS-CoV-2 = type: cell-based, SARS-CoV-2 B.1 lineage; details: correlation between anti-SARS-CoV-2 activity (EC50) and HepG2 cytotoxicity (CC50)
HepG2 cell lines = experiment: Cytotoxicity, MTT reduction assay in HepG2 cells; type: cell-based; details: read-out: CC50 (HepG2), 72 h
Method in brief: as §1

| SMILES | CC50 at 72 h [1] [µM] | CC50 at 72 h [2] [µM] | selectivity index (SARS-CoV-2) | CC50 (HepG2 cell lines) [µM] |
| --- | --- | --- | --- | --- |
| Cc1c(-c2ccc(-c3ccccc3F)cc2)nc2ccc(F)cc2c1C(=O)O [brequinar] | 17 ± 4 | 48 ± 2 |  |  |
| CC(C)=CCC1=C(O)C(=O)c2ccccc2C1=O [lapachol] | 71 ± 9 | 67 ± 2 | 47 ± 7 |  |
| C/C(O)=C(\C#N)C(=O)Nc1ccc(C(F)(F)F)cc1 [teriflunomide] | 164 | 59 ± 2 |  | 160 ± 20 |
